{"source": "paper PMC9392492", "about": "(International Journal of Nanomedicine, 2022)", "assay_type_in_all_cases": "in vivo", "key": {"[1]": {"system": "formalin-induced nociception in mice", "assay": "Formalin test", "conditions": "formalin 15 min after i.g. administration; RJ-III 0.10 mg/kg, aspirin 200 mg/kg", "summary_of_the_method": "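Fasted ICR mice, n = 10 per group, were dosed i.g. with free or SLN-formulated test compound (0.10 mg/kg), aspirin (200 mg/kg) or saline. Then 25 μL of 2.5% formalin was injected s.c. into the left hind paw at 15 or 45 min post-dose, in separate experiments. Licking/biting time (s) was scored at 0–5 min (phase I) and 15–30 min (phase II).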"}, "[2]": {"system": "hot-plate nociception in mice", "assay": "Hot plate test", "conditions": "RJ-III 0.2 mg/kg, aspirin 300 mg/kg", "summary_of_the_method": "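Baseline latency (paw lick or jump) on a 53 ± 0.5°C plate was taken three times, 15 min apart. Mice under 5 s or over 30 s were excluded. Fasted ICR mice (n = 10) then received free or SLN-formulated test compound (0.20 mg/kg), aspirin or saline, all i.g. Latency was re-measured at 15 and 45 min, with a 30 s cutoff.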"}, "[3]": {"system": "acetic acid-induced writhing in mice", "assay": "Acetic acid writhing test", "conditions": "i.g.; RJ-III 0.10 mg/kg, aspirin 200 mg/kg", "summary_of_the_method": "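Fasted ICR mice (18–22 g, both sexes), n = 10 per group, received free or SLN-formulated test compound (0.10 mg/kg), aspirin (200 mg/kg) or 0.9% saline, all i.g. Then 0.8% acetic acid (10 mL/kg, i.p.) was injected at 15 or 45 min post-dose, in two separate experiments. Abdominal contortions and hind-paw extensions were counted for 30 min.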"}}, "data": [{"smiles": "CC(=O)Oc1ccccc1C(=O)O", "note": "[aspirin]", "values": [{"measurement": "phase I response (licking time) vs normal saline", "setting": "[1]", "value": "no effects"}, {"measurement": "phase II response (licking time) vs normal saline", "setting": "[1]", "value": "suppressed behavioral responses"}, {"measurement": "latency time compared to pretreatment", "setting": "[2]; 15 min after i.g. administration", "value": "increased the latency time"}, {"measurement": "antinociception relative to pretreatment", "setting": "[2]; 45 min after i.g. administration", "value": "no significant analgesic effect"}, {"measurement": "change in number of writhes between 15 and 45 min", "setting": "[3]", "value": "statistically increases"}]}]}
